Experimental findings from ChEMBL document CHEMBL1165943, “Design and synthesis of new anticancer pyrimidines with multiple-kinase inhibitory effect” (Bioorg Med Chem, 2010) are described below.

Structures are written as SMILES.

Test [1] is described as follows: Cytotoxicity against human RPMI8266 cells assessed as cell growth at 100 nM after 48 hrs by sulforhodamine B assay. The format is functional. To be noted: read-out: Activity. On the technique in general: The SRB assay estimates cell density from bound dye.
The subject of another test is SK-MEL-28. The test is described as follows: Growth inhibition of human SK-MEL-28 cells after 48 hrs by sulforhodamine B assay. The format is functional. To be noted: SK-MEL-28, 48 h. The essentials:
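Adherent SK-MEL-28 cells, plated in RPMI 1640 with 5% FBS and 2 mM L-glutamine, get five 10-fold or ½log drug dilutions for 48 h at 37 °C. Cells are fixed with cold TCA (final 10%) for 60 min at 4 °C, stained with 0.4% SRB, solubilized in 10 mM Tris and read at 515 nm. IC50 is solved from [(Ti−Tz)/(C−Tz)]×100 = 50.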

A further test relates to MCF7. In words: Growth inhibition of human MCF7 cells after 48 hrs by sulforhodamine B assay. The format is functional. The conditions noted are these: MCF7, 48 h. The essentials: (§1)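 Cells grown in RPMI 1640 with 5% FBS and 2 mM L-glutamine, seeded at 5,000–40,000 cells/well according to doubling time. After 24 h, time-zero plates are TCA-fixed. Five concentrations (10-fold or ½log dilutions, DMSO stocks) are applied for 48 h at 37 °C, 5% CO₂. Cells are TCA-fixed, SRB-stained and read at 515 nm. IC₅₀ is taken from [(Ti−Tz)/(C−Tz)]×100 = 50.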

A further test has as its system A549. In words: Cytotoxicity against human A549 cells assessed as cell growth at 0.001 uM after 48 hrs by sulforhodamine B assay. Type of test: functional. The conditions noted are these: A549, 48 h, read-out: Activity.
For test [2], the system named is HCC 2998. The test is described as follows: Cytotoxicity against human HCC2998 cells assessed as cell growth at 0.01 uM after 48 hrs by sulforhodamine B assay. The format is functional. The conditions noted are these: HCC 2998, 48 h, read-out: Activity.
The subject of test [3] is NCI-H226. In words: Cytotoxicity against human NCI-H226 cells assessed as cell growth at 0.001 uM after 48 hrs by sulforhodamine B assay. Type of test: functional. The conditions noted are these: NCI-H226, 48 h, read-out: Activity.
The test system of test [4] is SR. The test is described as follows: Growth inhibition of human SR cells after 48 hrs by sulforhodamine B assay. The format is functional. The method in brief: as §1
The subject of test [5] is SR. The test is described as follows: Cytotoxicity against human SR cells assessed as cell growth at 1 uM after 48 hrs by sulforhodamine B assay. The format is functional. The conditions noted are these: read-out: Activity.
A further test relates to NCI-H23. The test is described as follows: Cytotoxicity against human NCI-H23 cells assessed as cell growth at 100 nM after 48 hrs by sulforhodamine B assay. Type of test: functional. To be noted: NCI-H23, 48 h, read-out: Activity.
A further test has as its system PC-3. The test is described as follows: Cytotoxicity against human PC3 cells assessed as cell growth at 100 nM after 48 hrs by sulforhodamine B assay. Type of test: functional. To be noted: PC-3, 48 h, read-out: Activity.
Another test deals with HOP-92. In words: Cytotoxicity against human HOP92 cells assessed as cell growth at 100 nM after 48 hrs by sulforhodamine B assay. Type of test: functional. The conditions noted are these: HOP-92, 48 h, read-out: Activity.
The subject of a further test is CCRF-CEM. In words: Cytotoxicity against human CCRF-CEM cells assessed as cell growth at 10 uM after 48 hrs by sulforhodamine B assay. Type of test: functional. The conditions noted are these: read-out: Activity.
Test [6] relates to HCC 2998. In words: Cytotoxicity against human HCC2998 cells assessed as cell growth at 100 nM after 48 hrs by sulforhodamine B assay. Type of test: functional. To be noted: HCC 2998, 48 h, read-out: Activity.
For test [7], the system named is NCI-H226. In words: Cytotoxicity against human NCI-H226 cells assessed as cell growth at 1 uM after 48 hrs by sulforhodamine B assay. The format is functional. To be noted: NCI-H226, 48 h, read-out: Activity.
The test system of a further test is RXF 393. In words: Cytotoxicity against human RXF393 cells assessed as cell growth at 100 nM after 48 hrs by sulforhodamine B assay. The format is functional. To be noted: RXF 393, 48 h, read-out: Activity.
Test [8] concerns NCI-H226. The test is described as follows: Cytotoxicity against human NCI-H226 cells assessed as cell growth at 0.01 uM after 48 hrs by sulforhodamine B assay. The format is functional. The conditions noted are these: NCI-H226, 48 h, read-out: Activity.
The target of test [9] is Inhibitor of nuclear factor kappa-B kinase subunit epsilon (Homo sapiens) (UniProt Q14164). The test is described as follows: Inhibition of IKKepsilon at 10 uM by HotSpot assay.
Test [10] has as its target Calcium/calmodulin-dependent protein kinase type II subunit beta (Homo sapiens) (UniProt Q13554). In words: Inhibition of CAMK2B at 10 uM by HotSpot assay.
Test [11] has as its target RAF proto-oncogene serine/threonine-protein kinase (Homo sapiens) (UniProt P04049). The test is described as follows: Inhibition of RAF1 at 10 uM by HotSpot assay.
Test [12] addresses Insulin receptor (Homo sapiens) (UniProt P06213). In words: Inhibition of IR at 10 uM by HotSpot assay.
For test [13], the target named is Macrophage colony-stimulating factor 1 receptor (Homo sapiens) (UniProt P07333). In words: Inhibition of FMS at 10 uM by HotSpot assay.
Test [14] deals with Platelet-derived growth factor receptor beta (Homo sapiens) (UniProt P09619). In words: Inhibition of PDGFRbeta at 10 uM by HotSpot assay.
Chain of Platelet-derived growth factor receptor beta (Homo sapiens) (P09619 whole entry): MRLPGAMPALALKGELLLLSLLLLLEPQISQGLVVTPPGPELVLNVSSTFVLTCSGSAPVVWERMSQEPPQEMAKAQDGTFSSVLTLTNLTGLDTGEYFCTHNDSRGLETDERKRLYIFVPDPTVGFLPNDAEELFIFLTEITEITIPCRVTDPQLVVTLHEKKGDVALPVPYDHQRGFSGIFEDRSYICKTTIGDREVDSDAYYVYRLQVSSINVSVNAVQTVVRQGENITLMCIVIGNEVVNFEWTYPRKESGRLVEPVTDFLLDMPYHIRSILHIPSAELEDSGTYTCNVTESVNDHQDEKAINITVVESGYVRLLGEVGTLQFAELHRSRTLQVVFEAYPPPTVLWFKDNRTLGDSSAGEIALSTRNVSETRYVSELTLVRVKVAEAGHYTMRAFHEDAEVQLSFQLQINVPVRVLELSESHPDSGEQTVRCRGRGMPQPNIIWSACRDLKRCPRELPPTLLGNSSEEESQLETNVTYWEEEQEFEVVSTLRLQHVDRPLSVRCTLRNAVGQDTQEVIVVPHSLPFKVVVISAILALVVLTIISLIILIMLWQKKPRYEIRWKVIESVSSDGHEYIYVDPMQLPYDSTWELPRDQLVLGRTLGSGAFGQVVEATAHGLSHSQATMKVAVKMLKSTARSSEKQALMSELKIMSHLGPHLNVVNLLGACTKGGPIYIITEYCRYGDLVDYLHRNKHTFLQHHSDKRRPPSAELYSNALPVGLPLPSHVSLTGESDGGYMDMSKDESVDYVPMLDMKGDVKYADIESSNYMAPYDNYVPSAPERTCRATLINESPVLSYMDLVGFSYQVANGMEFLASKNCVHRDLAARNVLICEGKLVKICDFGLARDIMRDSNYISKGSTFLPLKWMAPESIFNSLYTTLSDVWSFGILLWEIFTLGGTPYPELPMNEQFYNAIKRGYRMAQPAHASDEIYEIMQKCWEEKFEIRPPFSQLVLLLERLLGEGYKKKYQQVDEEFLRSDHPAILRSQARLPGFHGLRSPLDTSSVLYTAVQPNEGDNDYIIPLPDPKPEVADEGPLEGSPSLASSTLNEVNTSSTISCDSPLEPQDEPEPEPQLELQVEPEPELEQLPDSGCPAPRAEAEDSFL
Test [15] has as its target Serine/threonine-protein kinase B-raf (Homo sapiens) (UniProt P15056). In words: Inhibition of B-Raf at 10 uM by HotSpot assay.
The target in test [16] is Dual specificity mitogen-activated protein kinase kinase 1 (Homo sapiens) (UniProt Q02750). The test is described as follows: Inhibition of MEK1 at 10 uM by HotSpot assay.
Chain of Dual specificity mitogen-activated protein kinase kinase 1 (Homo sapiens) (Q02750 whole entry): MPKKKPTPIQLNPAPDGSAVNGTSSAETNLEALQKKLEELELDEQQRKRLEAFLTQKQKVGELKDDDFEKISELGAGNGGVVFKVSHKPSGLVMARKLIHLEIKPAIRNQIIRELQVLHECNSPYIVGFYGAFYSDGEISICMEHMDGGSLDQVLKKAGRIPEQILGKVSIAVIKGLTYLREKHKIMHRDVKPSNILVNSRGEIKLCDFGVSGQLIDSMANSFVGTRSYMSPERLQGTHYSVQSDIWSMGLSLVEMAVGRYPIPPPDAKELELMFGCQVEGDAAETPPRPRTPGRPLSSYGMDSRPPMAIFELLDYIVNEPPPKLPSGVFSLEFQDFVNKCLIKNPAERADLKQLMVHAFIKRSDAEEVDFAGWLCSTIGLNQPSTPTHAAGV
Test [17] has as its target Fibroblast growth factor receptor 1 (Homo sapiens) (UniProt P11362). In words: Inhibition of FGFR1 at 10 uM by HotSpot assay.
Test [18] has as its target Protein kinase C alpha type (Homo sapiens) (UniProt P17252). The test is described as follows: Inhibition of PKCalpha at 10 uM by HotSpot assay.
Test [19] concerns the target Hepatocyte growth factor receptor (Homo sapiens) (UniProt P08581). The test is described as follows: Inhibition of c-MET at 10 uM by HotSpot assay.
Test [20] concerns the target Tyrosine-protein kinase Yes (Homo sapiens) (UniProt P07947). The test is described as follows: Inhibition of YES1 at 10 uM by HotSpot assay.
For test [21], the target named is [Pyruvate dehydrogenase (acetyl-transferring)] kinase isozyme 1, mitochondrial (Homo sapiens) (UniProt Q15118). The test is described as follows: Inhibition of PDK1 at 10 uM by HotSpot assay.
Test [22] deals with Serine/threonine-protein kinase PAK 2 (Homo sapiens) (UniProt Q13177). In words: Inhibition of PAK2 at 10 uM by HotSpot assay.
The target of test [23] is Glycogen synthase kinase-3 beta (Homo sapiens) (UniProt P49841). The test is described as follows: Inhibition of GSK3-beta at 10 uM by HotSpot assay.
Chain of Glycogen synthase kinase-3 beta (Homo sapiens) (P49841 whole entry, looked up): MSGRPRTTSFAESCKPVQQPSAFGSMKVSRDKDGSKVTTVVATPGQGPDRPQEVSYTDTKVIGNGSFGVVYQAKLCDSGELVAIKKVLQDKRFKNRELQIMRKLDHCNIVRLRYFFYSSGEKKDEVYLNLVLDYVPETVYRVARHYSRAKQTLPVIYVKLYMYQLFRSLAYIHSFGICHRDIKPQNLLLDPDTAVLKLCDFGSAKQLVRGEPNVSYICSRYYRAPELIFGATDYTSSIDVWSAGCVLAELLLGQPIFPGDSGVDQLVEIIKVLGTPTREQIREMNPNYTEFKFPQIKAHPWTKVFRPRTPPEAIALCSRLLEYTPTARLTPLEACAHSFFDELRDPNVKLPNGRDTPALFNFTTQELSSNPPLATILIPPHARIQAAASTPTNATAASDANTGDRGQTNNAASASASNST
Test [24] addresses Protein-tyrosine kinase 2-beta (Homo sapiens) (UniProt Q14289). The test is described as follows: Inhibition of PTK2B at 10 uM by HotSpot assay.
Where [25] appears, read: read-out: LC50 (the source's name).

Chain of Insulin receptor (Homo sapiens) (P06213 28-758 limits assumed): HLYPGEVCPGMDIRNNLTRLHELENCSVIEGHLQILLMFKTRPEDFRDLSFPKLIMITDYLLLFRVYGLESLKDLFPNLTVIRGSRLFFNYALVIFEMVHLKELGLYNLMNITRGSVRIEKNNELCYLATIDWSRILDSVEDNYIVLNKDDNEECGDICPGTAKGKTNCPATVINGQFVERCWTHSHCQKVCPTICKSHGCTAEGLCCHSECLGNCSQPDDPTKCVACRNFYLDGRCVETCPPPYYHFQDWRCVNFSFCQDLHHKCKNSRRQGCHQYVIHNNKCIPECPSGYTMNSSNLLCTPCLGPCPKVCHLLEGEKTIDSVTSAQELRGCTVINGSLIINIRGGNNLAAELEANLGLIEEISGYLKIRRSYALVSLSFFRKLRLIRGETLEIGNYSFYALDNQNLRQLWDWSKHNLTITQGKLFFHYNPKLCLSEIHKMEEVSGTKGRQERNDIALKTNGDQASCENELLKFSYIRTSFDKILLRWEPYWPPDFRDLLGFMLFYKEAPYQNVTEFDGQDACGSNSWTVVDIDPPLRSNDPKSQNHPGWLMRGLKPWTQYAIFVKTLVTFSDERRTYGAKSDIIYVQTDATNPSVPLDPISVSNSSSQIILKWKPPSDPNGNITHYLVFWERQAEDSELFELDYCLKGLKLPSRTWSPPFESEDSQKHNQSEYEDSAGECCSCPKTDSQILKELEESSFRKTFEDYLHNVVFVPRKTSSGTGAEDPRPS
Chain of Insulin receptor (Homo sapiens) (P06213 763-1382 limits assumed): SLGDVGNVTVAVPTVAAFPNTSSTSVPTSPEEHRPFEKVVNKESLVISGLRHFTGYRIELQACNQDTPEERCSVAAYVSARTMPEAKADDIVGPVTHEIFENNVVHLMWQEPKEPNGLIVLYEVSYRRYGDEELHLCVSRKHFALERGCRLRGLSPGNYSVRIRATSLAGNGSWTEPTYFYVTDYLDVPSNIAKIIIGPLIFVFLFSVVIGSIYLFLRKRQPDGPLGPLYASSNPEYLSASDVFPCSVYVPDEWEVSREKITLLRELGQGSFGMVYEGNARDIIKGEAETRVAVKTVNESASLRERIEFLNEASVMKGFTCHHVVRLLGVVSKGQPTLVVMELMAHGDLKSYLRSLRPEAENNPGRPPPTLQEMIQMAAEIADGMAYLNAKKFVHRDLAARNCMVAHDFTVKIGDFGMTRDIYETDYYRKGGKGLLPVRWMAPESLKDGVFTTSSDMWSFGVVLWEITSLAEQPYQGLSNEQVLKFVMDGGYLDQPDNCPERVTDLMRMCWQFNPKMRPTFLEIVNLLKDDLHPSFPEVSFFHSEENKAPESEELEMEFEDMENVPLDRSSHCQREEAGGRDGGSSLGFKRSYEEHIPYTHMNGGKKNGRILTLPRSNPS
Chain of Serine/threonine-protein kinase B-raf (Homo sapiens) (P15056 whole entry): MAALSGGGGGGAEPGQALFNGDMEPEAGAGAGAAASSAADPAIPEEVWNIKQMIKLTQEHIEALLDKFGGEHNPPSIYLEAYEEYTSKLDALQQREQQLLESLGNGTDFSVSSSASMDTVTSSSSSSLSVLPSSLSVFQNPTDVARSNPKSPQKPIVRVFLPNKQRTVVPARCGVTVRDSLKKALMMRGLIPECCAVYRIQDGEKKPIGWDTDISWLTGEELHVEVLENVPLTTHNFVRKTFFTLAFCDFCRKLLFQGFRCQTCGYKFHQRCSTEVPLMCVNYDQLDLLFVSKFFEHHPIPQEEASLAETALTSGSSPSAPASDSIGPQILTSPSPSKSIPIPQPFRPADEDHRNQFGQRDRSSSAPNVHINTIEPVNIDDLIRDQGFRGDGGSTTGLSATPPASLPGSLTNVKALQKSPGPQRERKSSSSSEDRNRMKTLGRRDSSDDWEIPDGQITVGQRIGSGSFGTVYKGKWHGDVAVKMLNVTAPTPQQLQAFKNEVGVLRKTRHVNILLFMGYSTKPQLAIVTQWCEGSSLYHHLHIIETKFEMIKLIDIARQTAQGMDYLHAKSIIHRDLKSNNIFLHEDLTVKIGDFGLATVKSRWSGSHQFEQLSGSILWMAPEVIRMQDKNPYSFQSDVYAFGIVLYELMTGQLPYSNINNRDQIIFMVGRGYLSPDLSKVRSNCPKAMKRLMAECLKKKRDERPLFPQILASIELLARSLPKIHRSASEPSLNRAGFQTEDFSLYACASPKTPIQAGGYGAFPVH
Chain of Calcium/calmodulin-dependent protein kinase type II subunit beta (Homo sapiens) (Q13554 whole entry): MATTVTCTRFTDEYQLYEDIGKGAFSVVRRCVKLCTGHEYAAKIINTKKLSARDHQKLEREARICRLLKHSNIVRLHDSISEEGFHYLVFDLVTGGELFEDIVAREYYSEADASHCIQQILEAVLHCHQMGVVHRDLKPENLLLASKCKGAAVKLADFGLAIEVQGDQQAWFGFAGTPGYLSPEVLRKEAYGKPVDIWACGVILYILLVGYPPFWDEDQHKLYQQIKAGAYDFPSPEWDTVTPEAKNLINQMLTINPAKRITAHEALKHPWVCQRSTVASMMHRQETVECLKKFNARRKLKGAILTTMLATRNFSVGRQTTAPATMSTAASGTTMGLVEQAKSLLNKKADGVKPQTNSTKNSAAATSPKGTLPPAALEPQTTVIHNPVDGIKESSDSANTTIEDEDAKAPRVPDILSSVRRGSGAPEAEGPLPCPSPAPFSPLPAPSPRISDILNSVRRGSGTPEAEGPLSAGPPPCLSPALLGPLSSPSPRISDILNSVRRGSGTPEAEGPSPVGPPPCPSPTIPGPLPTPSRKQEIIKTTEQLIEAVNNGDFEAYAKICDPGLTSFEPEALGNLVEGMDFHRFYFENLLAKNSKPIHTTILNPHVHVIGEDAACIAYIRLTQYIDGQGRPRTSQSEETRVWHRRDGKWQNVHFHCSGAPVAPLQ

On to `CC(=O)c1ccccc1-c1ccc(-c2ccnc(NC(=O)Nc3cc(N4CCOCC4)cc(C(F)(F)F)c3)n2)cn1`, for which the growth at 0.1 µM came to 79% in [1]; 83% in the test with NCI-H23; 92% with PC-3; 91% in the test on HOP-92; 117% in the test on HCC 2998 [6]; 82% with RXF 393. Besides, the TGI in the test on SK-MEL-28, in the test with MCF7 and in the test on SR [4] was above 100 µM throughout. Further, the CC50 in the test on SK-MEL-28 (setting [25]), with MCF7 (setting [25]) and in the test with SR [4] (setting [25]) was above 100 µM each time. Also, the GI50 in the test on MCF7 and in the test with SR [4] was above 100 µM throughout. In addition, the results for the growth at 0.001 µM with A549 and in the test on NCI-H226 [3] were 94% and 105%, respectively. Besides, the growth at 0.01 µM in the test with HCC 2998 [2] came out at 113%; in the test on NCI-H226 [8], 108%. For the same compound, the results for the growth at 1 µM with SR [5] and in the test on NCI-H226 [7] were 78% and 53%, respectively. The growth at 10 µM with CCRF-CEM came to 97%.

Take `CC(=O)Nc1cccc(-c2ccc(-c3ccnc(NC(=O)Nc4cc(C(F)(F)F)cc(C(F)(F)F)c4)n3)cn2)c1.Cl`: the inhibition in test [9], in [10], in test [11], in test [12], in test [13] and in test [14] was below 50% each time. Besides, the inhibition in test [15], in [16], in test [17], in test [18], in test [19] and in test [20] was below 50% each time. In addition, the inhibition in test [21], in test [22], in [23] and in test [24] was below 50% in each case.
